Measured values: ChEMBL document CHEMBL1955714, “Synthesis and antidiabetic performance of β-amino ketone containing nabumetone moiety” (Bioorg Med Chem, 2012)
In brackets after ≈: the same amount, converted by molar mass.

Experiments:
[1] = biological target: Peroxisome proliferator-activated receptor (Homo sapiens) (UniProt P37231+Q07869+Q03181); test: Activation of PPAR in human HepG2 cells at 10 ug/ml after 24 hrs by luciferase reporter gene assay relative to rosiglitazone; assay type: cell-based
How it was run: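 HepG2 cells in low-glucose DMEM with 100 U mL-1 streptomycin/penicillin, plated at 1.5 × 10⁴ per well a day before transfection. At 70% confluence they were co-transfected with pPPRE-Luc (firefly) and phRL-TK (renilla). After 24 h the medium was replaced with sample-containing medium, with rosiglitazone as positive control. Dual firefly/renilla luciferase was read after a further 24 h; untransfected cells served as blank.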

Rattus norvegicus = species: Rattus norvegicus; test: Inhibition of rat intestine alpha-glucosidase using maltose as substrate after 10 mins by spectrometric analysis relative to acarbose; design: concentration or dose not given beside the values
How it was run: (§1)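 Enzyme and sample were preincubated at 37 °C for 10 min. Then 0.1 mol L-1 maltose was added and incubated 10 min at room temperature. The reaction was stopped and OD read at 490 nm. Blank (no enzyme, no sample) and negative (no sample) controls were run alongside.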

[2] = biological target: T1, Peroxisome proliferator-activated receptor (Homo sapiens, UniProt P37231+Q07869+Q03181); test: Activation of PPAR in human HepG2 cells after 24 hrs by luciferase reporter gene assay; assay type: cell-based
T1 sequence (P37231 whole entry): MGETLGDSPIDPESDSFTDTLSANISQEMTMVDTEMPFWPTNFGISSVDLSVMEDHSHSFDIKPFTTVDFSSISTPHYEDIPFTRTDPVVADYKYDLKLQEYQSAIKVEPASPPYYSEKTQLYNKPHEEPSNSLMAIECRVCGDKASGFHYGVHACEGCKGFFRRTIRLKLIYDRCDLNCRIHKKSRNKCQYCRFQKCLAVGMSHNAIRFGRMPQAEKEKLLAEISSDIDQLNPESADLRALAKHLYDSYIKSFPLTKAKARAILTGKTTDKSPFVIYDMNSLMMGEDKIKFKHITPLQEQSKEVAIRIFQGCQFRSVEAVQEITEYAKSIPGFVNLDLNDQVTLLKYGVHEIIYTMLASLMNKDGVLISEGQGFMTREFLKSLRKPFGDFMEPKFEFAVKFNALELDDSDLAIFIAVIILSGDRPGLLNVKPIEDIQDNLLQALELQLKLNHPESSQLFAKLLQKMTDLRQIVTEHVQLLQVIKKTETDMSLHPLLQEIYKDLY
T1 sequence (Q07869 whole entry): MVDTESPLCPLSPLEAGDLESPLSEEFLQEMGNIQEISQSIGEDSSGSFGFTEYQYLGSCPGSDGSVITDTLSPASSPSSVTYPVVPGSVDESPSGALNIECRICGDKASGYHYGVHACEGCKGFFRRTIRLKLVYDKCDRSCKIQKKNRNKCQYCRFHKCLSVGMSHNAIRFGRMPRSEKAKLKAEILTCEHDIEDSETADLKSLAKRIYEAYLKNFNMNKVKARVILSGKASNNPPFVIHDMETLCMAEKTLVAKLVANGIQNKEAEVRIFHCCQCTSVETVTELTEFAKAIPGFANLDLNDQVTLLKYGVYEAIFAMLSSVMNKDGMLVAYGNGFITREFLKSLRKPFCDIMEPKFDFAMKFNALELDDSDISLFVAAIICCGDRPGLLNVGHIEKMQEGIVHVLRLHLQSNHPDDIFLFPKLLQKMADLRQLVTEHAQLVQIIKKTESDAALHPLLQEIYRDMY
T1 sequence (Q03181 whole entry): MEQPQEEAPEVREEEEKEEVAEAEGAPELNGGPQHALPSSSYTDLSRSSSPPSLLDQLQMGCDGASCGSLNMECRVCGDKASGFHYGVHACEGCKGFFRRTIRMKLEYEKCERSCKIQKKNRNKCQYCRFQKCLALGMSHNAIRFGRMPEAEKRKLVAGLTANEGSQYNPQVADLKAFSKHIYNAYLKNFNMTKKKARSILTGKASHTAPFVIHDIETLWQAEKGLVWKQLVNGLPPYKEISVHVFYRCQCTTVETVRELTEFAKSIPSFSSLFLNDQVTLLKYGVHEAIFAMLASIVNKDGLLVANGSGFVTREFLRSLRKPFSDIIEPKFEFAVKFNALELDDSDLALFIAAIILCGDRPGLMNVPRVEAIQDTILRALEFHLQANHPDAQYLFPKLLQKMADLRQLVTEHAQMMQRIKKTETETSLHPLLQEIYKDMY

[3] = Inhibition of rat intestine alpha-glucosidase using maltose as substrate after 10 mins by spectrometric analysis; how it was run: as §1

Row | Structure (SMILES) | Activity [1] [%] | inhibition (Rattus norvegicus) [%] | EC50 [2] [µg/mL] | IC50 [3] [µg/mL]
1 | COc1cccc(C(CC(=O)CCc2ccc3cc(OC)ccc3c2)Nc2ccc(S(N)(=O)=O)cc2)c1 (stereo not given) | 60.3 | 15.7 | – | –
2 | COc1ccc2cc(CCC(=O)CC(Nc3ccc(S(N)(=O)=O)cc3)c3ccc(Cl)c(Cl)c3)ccc2c1 (stereo not given) | 45.8 | 34.8 | – | –
3 | COc1ccc2cc(CCC(=O)CC(Nc3ccc(S(N)(=O)=O)cc3)c3ccc(Br)cc3)ccc2c1 (stereo not given) | 67.3 | 79.7 | 8.21 (≈ 14.5 µM) | 2.92 (≈ 5.15 µM)
4 | COc1ccc2cc(CCC(=O)CC(Nc3ccc(S(=O)(=O)Nc4cc(C)on4)cc3)c3ccc(Cl)cc3)ccc2c1 (stereo not given) | 3.92 | 44.2 | – | –
5 | CCCCOc1ccc(C(CC(=O)CCc2ccc3cc(OC)ccc3c2)Nc2cc(C)on2)cc1 (stereo not given) | 6.33 | 11 | – | –
6 | COc1ccc2cc(CCC(=O)CC(Nc3cc(C)on3)c3ccc(Cl)cc3)ccc2c1 (stereo not given) | 6.32 | 26.3 | – | –
7 | COc1ccc2cc(CCC(=O)CC(Nc3cc(C)on3)c3ccccc3)ccc2c1 (stereo not given) | 5.83 | 7.36 | – | –
8 | COc1ccc2cc(CCC(=O)CC(Nc3ccc(S(N)(=O)=O)cc3)c3ccc([N+](=O)[O-])cc3)ccc2c1 (stereo not given) | 46.8 | 31.6 | – | –
9 | CCCCOc1ccc(C(CC(=O)CCc2ccc3cc(OC)ccc3c2)Nc2ccc(S(N)(=O)=O)cc2)cc1 (stereo not given) | 18 | -4.69 | – | –
10 | COc1ccc2cc(CCC(=O)CC(Nc3ccc(S(=O)(=O)Nc4cc(C)on4)cc3)c3ccc(O)cc3)ccc2c1 (stereo not given) | 13.8 | 7.07 | – | –
11 | COc1cccc(C(CC(=O)CCc2ccc3cc(OC)ccc3c2)Nc2ccc(S(=O)(=O)Nc3cc(C)on3)cc2)c1 (stereo not given) | 78.2 | 12.7 | – | –
12 | COc1ccc2cc(CCC(=O)CC(Nc3ccc(S(=O)(=O)Nc4cc(C)on4)cc3)c3ccc(Cl)c(Cl)c3)ccc2c1 (stereo not given) | 22.4 | 53.7 | – | –
13 | COc1ccc2cc(CCC(=O)CC(Nc3cc(C)on3)c3cccc(C)c3)ccc2c1 (stereo not given) | 12.7 | 10.2 | – | –
14 | COc1ccc2cc(CCC(=O)CC(Nc3ccc(S(=O)(=O)Nc4cc(C)on4)cc3)c3cccc([N+](=O)[O-])c3)ccc2c1 (stereo not given) | 81.8 | 41.6 | – | –
15 | COc1ccc2cc(CCC(=O)CC(Nc3ccc(S(=O)(=O)Nc4cc(C)on4)cc3)c3ccc4c(c3)OCO4)ccc2c1 (stereo not given) | 43 | 19.2 | – | –
16 | COc1ccc2cc(CCC(=O)CC(Nc3ccc(S(=O)(=O)Nc4cc(C)on4)cc3)c3cccc(F)c3)ccc2c1 (stereo not given) | 36.7 | 24.7 | – | –
17 | COc1ccc2cc(CCC(=O)CC(Nc3ccc(S(N)(=O)=O)cc3)c3ccc4c(c3)OCO4)ccc2c1 (stereo not given) | 9.87 | -4.32 | – | –
18 | COc1ccc2cc(CCC(=O)CC(Nc3ccc(S(=O)(=O)Nc4cc(C)on4)cc3)c3cccc(Cl)c3)ccc2c1 (stereo not given) | 19.6 | 47.1 | – | –
19 | COc1ccc2cc(CCC(=O)CC(Nc3cc(C)on3)c3ccc(Br)cc3)ccc2c1 (stereo not given) | 2.87 | 1.42 | – | –
20 | COc1ccc(C(CC(=O)CCc2ccc3cc(OC)ccc3c2)Nc2cc(C)on2)cc1 (stereo not given) | 3.13 | 10.8 | – | –
21 | COc1ccc2cc(CCC(=O)CC(Nc3cc(C)on3)c3cccc(Cl)c3)ccc2c1 (stereo not given) | 4.86 | 26.3 | – | –
22 | COc1ccc2cc(CCC(=O)CC(Nc3ccc(S(=O)(=O)Nc4cc(C)on4)cc3)c3ccc(Cl)cc3Cl)ccc2c1 (stereo not given) | 64.5 | 20.3 | – | –

Row | Structure (SMILES) | Activity [1] [%] | inhibition (Rattus norvegicus) [%] | EC50 [2] [µg/mL] | IC50 [3] [µg/mL]
23 | COc1ccc2cc(CCC(=O)CC(Nc3ccc(S(N)(=O)=O)cc3)c3cccc(C)c3)ccc2c1 (stereo not given) | 57.3 | 14.1 | – | –
24 | COc1ccc2cc(CCC(=O)CC(Nc3cc(C)on3)c3ccc4c(c3)OCO4)ccc2c1 (stereo not given) | 12.6 | 0.35 | – | –
25 | COc1ccc2cc(CCC(=O)CC(Nc3cc(C)on3)c3ccc(O)cc3)ccc2c1 (stereo not given) | 5.3 | 21.4 | – | –
26 | COc1ccc2cc(CCC(=O)CC(Nc3ccc(S(N)(=O)=O)cc3)c3ccc4cc(OC)ccc4c3)ccc2c1 (stereo not given) | 19.1 | 6.39 | – | –
27 | COc1ccc2cc(CCC(=O)CC(Nc3cc(C)on3)c3cccc([N+](=O)[O-])c3)ccc2c1 (stereo not given) | 9.11 | 24.4 | – | –
28 | COc1ccc2cc(CCC(=O)CC(Nc3ccc(S(N)(=O)=O)cc3)c3ccc(Cl)cc3)ccc2c1 (stereo not given) | 71.9 | 66.3 | 6.74 (≈ 12.9 µM) | 4.07 (≈ 7.78 µM)
29 | COc1ccc2cc(CCC(=O)CC(Nc3ccc(S(N)(=O)=O)cc3)c3cccc([N+](=O)[O-])c3)ccc2c1 (stereo not given) | 14.8 | 32.7 | – | –
30 | COc1ccc2cc(CCC(=O)CC(Nc3ccc(S(=O)(=O)Nc4cc(C)on4)cc3)c3ccccc3)ccc2c1 (stereo not given) | 17.8 | 14.9 | – | –
31 | CCCCOc1ccc(C(CC(=O)CCc2ccc3cc(OC)ccc3c2)Nc2ccc(S(=O)(=O)Nc3cc(C)on3)cc2)cc1 (stereo not given) | 83.3 | 14.3 | – | –
32 | COc1ccc2cc(CCC(=O)CC(Nc3ccc(S(=O)(=O)Nc4cc(C)on4)cc3)c3cccc(C)c3)ccc2c1 (stereo not given) | 68.4 | 70.5 | – | 3.24 (≈ 5.55 µM)
33 | COc1ccc2cc(CCC(=O)CC(Nc3cc(C)on3)c3ccc([N+](=O)[O-])cc3)ccc2c1 (stereo not given) | 4.18 | 24.6 | – | –
34 | COc1ccc2cc(CCC(=O)CC(Nc3cc(C)on3)c3cccc(F)c3)ccc2c1 (stereo not given) | 30.1 | 13.3 | – | –
35 | COc1ccc2cc(CCC(=O)CC(Nc3cc(C)on3)c3ccc(Cl)c(Cl)c3)ccc2c1 (stereo not given) | 5.37 | 22.3 | – | –
36 | COc1ccc2cc(CCC(=O)CC(Nc3ccc(S(N)(=O)=O)cc3)c3cccc(Cl)c3)ccc2c1 (stereo not given) | 58.7 | 40.8 | – | –
37 | COc1ccc2cc(CCC(=O)CC(Nc3cc(C)on3)c3ccc(C)cc3)ccc2c1 (stereo not given) | 11.5 | 7.23 | – | –
38 | COc1cccc(C(CC(=O)CCc2ccc3cc(OC)ccc3c2)Nc2cc(C)on2)c1 (stereo not given) | 41.6 | 15.8 | – | –
39 | COc1ccc2cc(CCC(=O)CC(Nc3ccc(S(N)(=O)=O)cc3)c3ccc(O)cc3)ccc2c1 (stereo not given) | 73.4 | 52.8 | 5.56 (≈ 11 µM) | 4.14 (≈ 8.2 µM)
40 | COc1ccc2cc(CCC(=O)CC(Nc3ccc(S(N)(=O)=O)cc3)c3ccccc3)ccc2c1 (stereo not given) | 61 | 41.7 | – | –
41 | COc1ccc(C(CC(=O)CCc2ccc3cc(OC)ccc3c2)Nc2ccc(S(=O)(=O)Nc3cc(C)on3)cc2)cc1 (stereo not given) | 48.4 | 50.8 | – | –
42 | COc1ccc2cc(CCC(=O)CC(Nc3ccc(S(=O)(=O)Nc4cc(C)on4)cc3)c3ccc(C)cc3)ccc2c1 (stereo not given) | 58.5 | 15.8 | – | –
43 | COc1ccc2cc(CCC(=O)CC(Nc3cc(C)on3)c3ccc(Cl)cc3Cl)ccc2c1 (stereo not given) | 11.5 | 13 | – | –
44 | COc1ccc2cc(CCC(=O)CC(Nc3ccc(S(N)(=O)=O)cc3)c3ccco3)ccc2c1 (stereo not given) | 6.64 | 46.8 | – | –
